In the library only some 1.2% were active in any assay of this set; here they are far more common.
PfG6PD inh – PfG6PD (Plasmodium falciparum) enzyme inhibition; PfGluPho enzyme, NADPH resazurin-diaphorase fluorescence; inhibition, % at 20 µM; hit rate 0.78% among 350,000;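 active = inhibition reaching at least a set limit at 20 µM in the primary screen, cut at about 59% in these data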;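 note: 0% = DMSO wells with substrate and 100% = DMSO wells lacking glucose-6-phosphate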
TbHK1 inh – blocks Trypanosoma brucei hexokinase 1 activity | AID 1430 | inhibition, % at 10 µM | recombinant TbHK1, G6PDH-coupled NADH A340 | hit rate 0.11% among 220,000;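 active = inhibition of 50% or more in the single-dose primary screen; inactive = inhibition below 50%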
G6PDH counter-1 – inhibits Leuconostoc G6PDH, flagging false hits in G6PDH-based assays; Purified L. mesenteroides G6PDH, diaphorase/resazurin coupled fluorescence, 45 min; inhibition, % at 5 µM; hit rate 0.12% among 200,000; in the data active = inhibition above about 50%
Diaph inh CS – counter-screen for diaphorase-based assays: diaphorase inhibitors and chemical oxidizers; diaphorase resazurin-to-resorufin fluorescence, NADH, 16 min; bacterial (C. kluyveri) enzyme, not human; inhibition, % at 20 µM; hit rate 0.69% among 190,000;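 active = primary screen inhibition at 20 µM above a set limit, cut at about 50% in these data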;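 note: plate controls were DMSO with full reaction for no effect and wells lacking NADH for full effect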
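controls = No-NADH positive control and DMSO neutral control | system = Clostridium kluyveri diaphorase enzyme | timing = reaction incubation of 16 min at room temperature | signal = resorufin fluorescence 544/590 nm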
HKDC1 inh – HKDC1 (human) hexokinase inhibition | recombinant HKDC1, G6PDH/diaphorase resazurin coupled fluorescence | Q2TB90 | inhibition, % at 20 µM | hit rate 0.16% among 340,000 | AID 493160;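 active = inhibition above about 35% when tested at 20 µM, limit read from the data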;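 note: plate controls were DMSO wells with enzyme for no effect and DMSO wells lacking enzyme for full effect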
Target sequence (Q2TB90 whole entry, looked up): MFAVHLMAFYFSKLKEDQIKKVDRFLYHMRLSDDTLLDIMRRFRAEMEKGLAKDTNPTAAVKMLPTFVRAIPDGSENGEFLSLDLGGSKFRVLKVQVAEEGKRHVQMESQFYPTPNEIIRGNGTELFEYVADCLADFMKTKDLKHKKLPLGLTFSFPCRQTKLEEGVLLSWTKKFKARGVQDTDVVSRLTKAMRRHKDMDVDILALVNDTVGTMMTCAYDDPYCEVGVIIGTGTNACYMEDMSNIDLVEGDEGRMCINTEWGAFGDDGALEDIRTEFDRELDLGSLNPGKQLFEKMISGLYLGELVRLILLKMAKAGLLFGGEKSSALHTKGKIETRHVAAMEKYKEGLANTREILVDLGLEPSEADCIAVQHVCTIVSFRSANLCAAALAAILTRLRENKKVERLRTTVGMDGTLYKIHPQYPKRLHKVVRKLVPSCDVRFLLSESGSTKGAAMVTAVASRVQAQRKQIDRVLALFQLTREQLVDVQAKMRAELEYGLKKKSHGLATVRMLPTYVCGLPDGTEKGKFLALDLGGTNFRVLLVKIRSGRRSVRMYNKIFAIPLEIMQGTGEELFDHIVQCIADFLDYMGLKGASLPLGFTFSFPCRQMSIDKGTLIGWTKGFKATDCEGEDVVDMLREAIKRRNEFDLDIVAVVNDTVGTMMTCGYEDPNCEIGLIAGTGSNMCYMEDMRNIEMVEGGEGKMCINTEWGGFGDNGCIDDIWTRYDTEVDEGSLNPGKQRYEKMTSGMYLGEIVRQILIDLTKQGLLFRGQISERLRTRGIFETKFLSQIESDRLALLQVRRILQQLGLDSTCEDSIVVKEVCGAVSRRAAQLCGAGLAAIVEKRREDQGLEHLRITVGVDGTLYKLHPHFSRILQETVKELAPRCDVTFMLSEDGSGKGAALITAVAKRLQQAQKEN
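Assay system: in-house recombinant HK5 (HKDC1) enzyme. Input: HKDC1 at 5 µg/mL. Medium: Tris pH 8.0 buffer with MgCl2, Tween-20, BSA, BME. Dosing: single 20 µM dose. Schedule: 90 min reaction incubation at room temperature, dark. Signal: resazurin-to-resorufin fluorescence via G6PDH and diaphorase coupling, 525/613 nm. Controls: DMSO-enzyme wells negative, buffer-substituted wells positive.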
G6PDH counter-2 – inhibits Leuconostoc G6PDH, counter-screen for TbHK1 inhibitors; shares compounds with TbHK1 inh; purified G6PDH, NADH absorbance, 1 h; inhibition, % at 10 µM; hit rate 7% among 210; AID 2516;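 active = at least 50% inhibition in the glucose-6-phosphate dehydrogenase coupled counterscreen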
TbHK1 confirm – confirmation of Trypanosoma brucei hexokinase 1 inhibitors. shares compounds with TbHK1 inh. recombinant TbHK1, G6PDH-coupled NADH A340 absorbance. inhibition, % at 10 µM. hit rate 10% among 210. AID 2560;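 active = inhibition of at least 50% in both of the two screening runs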;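 note: 0% and 100% set by the maximum and minimum signal control wells on each plate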
HKDC1 act conf2 – confirmation of human HKDC1 activators | inhibition, % at 20 µM | shares compounds with HKDC1 inh | recombinant HKDC1, G6PDH/diaphorase resazurin fluorescence; active compounds read low | hit rate 14% among 740;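 active = inhibition at or below a set negative limit, negative inhibition meaning the enzyme was activated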
PfG6PD confirm – confirmation of Plasmodium falciparum G6PD inhibitors; shares compounds with PfG6PD inh; recombinant PfGluPho, NADPH-diaphorase-resazurin fluorescence; inhibition, % at 20 µM; hit rate 34% among 2,400; AID 504753;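 active = inhibition of at least 50% at 20 µM in any single replicate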;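 note: 0% = DMSO with substrate and 100% = DMSO lacking glucose-6-phosphate substrate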
Diaph ctr 10uM – counter-screen for P. falciparum G6PD inhibitors: diaphorase inhibitors, oxidizers; shares compounds with PfG6PD inh; diaphorase-coupled resazurin reduction, fluorescence, NADPH 10 uM; inhibition, % at 20 µM; hit rate 39% among 820;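 active = average inhibition reaching 50% or more with the compound at 20 µM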;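 note: resorufin red fluorescence formed as diaphorase reduces resazurin using NADPH; 0% = DMSO with enzyme and 100% = DMSO without enzyme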
Diaph ctr 30uM – counter-screen for P. falciparum G6PD inhibitors: diaphorase inhibitors, oxidizers; shares compounds with PfG6PD inh; Diaphorase/resazurin coupled assay, resorufin fluorescence, 30 uM NADPH; inhibition, % at 20 µM; hit rate 29% among 820;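 active = inhibition averaging 50% or more, tested at 20 µM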;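 note: 0% = DMSO with enzyme and 100% = DMSO wells lacking diaphorase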
The depositor's hits bear a star; · = no result given.

SMILES | PfG6PD inh | TbHK1 inh | G6PDH counter-1 | Diaph inh CS | HKDC1 inh | HKDC1 act conf2 | others
C=CCN1CC[C@]23c4c5ccc(O)c4O[C@H]2C(=O)CC[C@@]3(O)[C@H]1C5 | 12 | -6 | 5 | -8 | 1 | ·
COC1C(C)OC(OC2CC(C)(O)Cc3cc4c(c(O)c32)C(=O)c2c(O)cc3c(c2C4=O)OC2OC3(C)C(O)C(N(C)C)C2O)C(OC)C1(C)OC (stereo not given) | 27 | · | · | · | 14 | ·
C[C@@H]1CN([C@H](C)CO)C(=O)CCCn2nncc2CO[C@@H]1CN(C)C(=O)Oc1ccccc1 | 3 | · | · | · | · | ·
Cc1ccccc1N1C(=O)NC(=O)/C(=C\c2ccc3c(c2)CCCN3Cc2ccccc2)C1=O | 16 | -10 | 21 | 11 | 35* | 13
COC(=O)C1=C(c2ccc(Cl)c(C(F)(F)F)c2)C[C@@H]2CC[C@H]1N2C(=O)NCCCOC(C)C | 10 | · | · | · | -3 | ·
Cc1ccc(N2C(=O)NC(=O)/C(=C\c3cc(C)n(-c4sc5c(c4C#N)CCCC5)c3C)C2=O)cc1 | 22 | -1 | -26 | 14 | 66* | 77
COC(=O)C1=C(c2ccc(OCc3ccccc3)c(F)c2)C[C@@H]2CC[C@H]1N2C | 2 | · | · | · | · | ·
Cc1nn(CC(C)C)c(Cl)c1C(=O)NC1CCCCC1 | -5 | · | · | · | -6 | ·
CCN(CC)CCCNC(=O)c1c(O)c2ccccc2n(Cc2ccccc2)c1=O | 40 | 5 | 5 | -3 | 83* | -37*
Cc1ccc(C2N3CCCN23)cc1 (stereo not given) | 20 | -6 | · | · | 1 | ·
COc1ccc(N2C(=O)/C(=C/C=C/c3ccccc3[N+](=O)[O-])C(=O)NC2=S)cc1 | 61* | 1 | 10 | 34 | 13 | · | PfG6PD confirm=30
CC(C)N1CCN(c2ccc(O)cc2)CC1 | 72* | 34 | 15 | 50 | 10 | · | PfG6PD confirm=29
CC(=NNC(=S)N1CC2CCC(CC2)C1)c1nccs1 | 29 | · | · | · | -43 | -42*
NP(=O)(Oc1ccccc1Cl)Oc1ccccc1Cl | 7 | 3 | -3 | 18 | -5 | ·
O=C(Cc1ccccc1)OCC(=O)c1ccccc1 | 0 | · | · | · | 0 | ·
CC[C@H](C)/C=C(C)/C=C/C1=CC2=C(Cl)C(=O)[C@](C)(OC(C)=O)C(=O)C2=CO1 | 18 | · | · | · | 59* | 36
CCn1nc(/C=C/c2ccccc2)nc2c(=O)n(C)c(=O)nc1-2 | 102* | 18 | 61* | -50 | 3 | · | PfG6PD confirm=76*;Diaph ctr 10uM=93*;Diaph ctr 30uM=98*
CCOC(=O)c1c(-n2c(C)cc(C=C3C(=O)NC(=S)NC3=O)c2C)sc2c1CCCC2 | -39 | 5 | -21 | 34 | 59* | 61
COc1ccc(CCN)cc1O | 4 | · | · | · | -4 | ·
COc1cc(O)cc2c1cc([N+](=O)[O-])c1c(C(=O)O)cc3c(c12)OCO3 | 42 | · | · | · | 36* | 33
CC1=C[C@@H]2c3cccc4[nH]cc(c34)C[C@H]2N(C)C1 | 59* | · | · | · | 8 | · | PfG6PD confirm=-34
c1ccc2c(c1)-c1cccc3cccc-2c13 | 30 | · | · | · | 5 | ·
Brc1ccc(C2N3CCCN23)cc1 (stereo not given) | -6 | -4 | 0 | 6 | -79 | -23
Nc1c(Br)cc2c3c(cccc13)-c1ccccc1-2 | 125* | · | · | · | 70* | 51
O=P(O)(O)COc1ccccc1O | 7 | 73* | 6 | 3 | -8 | · | G6PDH counter-2=-8;TbHK1 confirm=-1
SMILES | PfG6PD inh | TbHK1 inh | G6PDH counter-1 | Diaph inh CS | HKDC1 inh | HKDC1 act conf2 | others
C[C@@H]1CN([C@@H](C)CO)C(=O)CCCn2nncc2CO[C@@H]1CN(C)C(=O)Oc1cccc2ccccc12 | 10 | · | · | · | · | ·
COC(=O)C1C2c3ccccc3C(c3ccccc32)C1(C)C(=O)OC (stereo not given) | -16 | · | · | · | 2 | ·
O=c1[nH]c(=O)n(CCC2=CCCCC2)c(O)c1C=NCc1cccnc1 | -13 | 56* | 27 | 4 | 5 | · | G6PDH counter-2=-9;TbHK1 confirm=-6
COc1cccc(N2C(=O)NC(=O)/C(=C/c3ccc([N+](=O)[O-])s3)C2=O)c1 | 83* | -9 | · | · | 2 | · | PfG6PD confirm=43
O=C(OCC(=O)c1ccc([N+](=O)[O-])cc1)/C(=C\c1ccc(Cl)cc1)NC(=O)c1ccccc1 | 44 | -2 | 2 | 21 | -8 | · | PfG6PD confirm=69*;Diaph ctr 10uM=-3;Diaph ctr 30uM=-12
O=C1NC(=S)NC(=O)C1=Cc1ccc2c(c1)CCN2CCCCl | 13 | -22 | · | · | 59* | 10
CCOc1cc(C=C2C(=O)NC(=S)NC2=O)ccc1O | 17 | · | · | · | 2 | ·
COc1cc2c(cc1OC)-c1c(OC)c(OC)cc3c1C(C2)N(C)CC3 (stereo not given) | 68* | -3 | 48 | 35 | 21 | · | PfG6PD confirm=41
CCN1C(=O)NC(=O)/C(=C/c2cc(C)n(-c3sc(C)c(C)c3C#N)c2C)C1=O | 11 | -9 | 8 | 3 | 7 | ·
CCN(CC)CCNC(=O)c1c(O)c2ccccc2n(Cc2ccccc2)c1=O | 9 | 5 | 5 | -2 | -4 | ·
Cc1ccc(OC(=O)N(C)C[C@@H]2OCc3cnnn3CCCC(=O)N([C@@H](C)CO)C[C@H]2C)cc1 | 7 | · | · | · | · | ·
NCCc1cc(O)c(O)cc1O | 94* | · | · | · | 15 | · | PfG6PD confirm=68*;Diaph ctr 10uM=53*;Diaph ctr 30uM=47
O=c1nc(/C=C/c2ccc(Cl)cc2Cl)cc(C(F)(F)F)[nH]1 | -6 | · | · | · | 35* | 6
COc1cccc(N2C(=O)NC(=O)/C(=C/c3ccc4c(c3)Cc3ccccc3-4)C2=O)c1 | 10 | -8 | -3 | 18 | 8 | ·
CCC1CN1P(=O)(Oc1ccc(Cl)cc1)N1CC1CC (stereo not given) | 14 | · | · | · | -3 | ·
C=CCN1CCc2cccc3c2[C@H]1Cc1ccc(O)c(O)c1-3 | 81* | · | · | · | 7 | · | PfG6PD confirm=84*;Diaph ctr 10uM=23;Diaph ctr 30uM=14
CC1CCC(C)(NS(=O)(=O)OCC(Cl)(Cl)Cl)CC1 (stereo not given) | 3 | · | · | · | 38* | -30
C[C@]12CC[C@@H](O)CC1=CCC1C2CC[C@@]2(C)C1CC[C@@H]2O (stereo not given in full) | -15 | · | · | · | · | ·
CN1OC[C@@H]2CN[C@H](c3ccccc3Br)C[C@@H]21 | 6 | · | · | · | -6 | ·
COc1cccc(-n2c(/C=C/c3ccc(O)c(O)c3)nc3ccccc3c2=O)c1 | 64* | -29 | 26 | 69* | -8 | · | PfG6PD confirm=6

Screens (PubChem)
